Experimental data reported in ChEMBL document CHEMBL1157562, “Piperazinyl glutamate pyridines as potent orally bioavailable P2Y12 antagonists for inhibition of platelet aggregation” (J Med Chem, 2010).

Columns and labels:
[1] = Antiplatelet aggregation activity against adenosine diphosphate-induced human platelet rich plasma assessed as inhibition of platelet aggregation by turbidimetric method; type: functional
Outline: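 Human PRP, prepared by two-step centrifugation and adjusted to 330 000 platelets/μL with PPP. Compound was preincubated 5 min at 37 °C in 0.5% DMSO, then 20 μM ADP was added. OD626 was read kinetically for 15 min at 37 °C with mixing between reads.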

Platelet = experiment: Relative potency, ratio of IC50 for drug to IC50 for AZD-6140 for platelet aggregation in human platelet rich plasma; type: functional
[2] = Clearance in Sprague-Dawley rat at 2 mg/kg, iv and 5 mg/kg, po; type: ADME, organism-based; conditions: in vivo
Outline: (§1)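 Rats received 2 mg/kg iv infusion or 5 mg/kg po, in 50% PEG400/40% PBS/10% ethanol.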

[3] = Volume of distribution at steady state in Sprague-Dawley rat at 2 mg/kg, iv and 5 mg/kg, po; type: ADME, organism-based; conditions: in vivo, read-out: Vdss; outline: as §1
[4] = Half life in Sprague-Dawley rat at 2 mg/kg, iv and 5 mg/kg, po; type: ADME, organism-based; conditions: in vivo; outline: as §1
Rattus norvegicus [5] = species: Rattus norvegicus; conditions: in vivo, po, 5 mg/kg
P2Y purinoceptor 12 = P2Y purinoceptor 12 (Homo sapiens, UniProt Q9H244); experiment: Displacement of [33P]ADP from human recombinant P2Y12 receptor expressed in CHO cells; type: cell-based
Sequence of P2Y purinoceptor 12 (Q9H244 whole entry): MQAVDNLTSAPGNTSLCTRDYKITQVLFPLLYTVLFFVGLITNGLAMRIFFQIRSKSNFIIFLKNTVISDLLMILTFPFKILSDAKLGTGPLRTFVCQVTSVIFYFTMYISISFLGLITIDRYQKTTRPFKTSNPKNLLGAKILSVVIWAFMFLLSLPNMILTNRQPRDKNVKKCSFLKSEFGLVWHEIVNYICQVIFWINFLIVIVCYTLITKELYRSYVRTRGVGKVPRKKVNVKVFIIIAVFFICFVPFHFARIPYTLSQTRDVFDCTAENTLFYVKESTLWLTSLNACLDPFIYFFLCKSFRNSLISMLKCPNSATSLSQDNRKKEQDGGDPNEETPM
Outline: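 Washed membranes from CHO cells expressing synthetic human P2Y12, incubated 1 h at room temperature with 0.2 nM 33P-MeSADP in 50 mM Tris/100 mM NaCl/1 mM EDTA. Compound was tested as a 7-point 3-fold series in triplicate. Nonspecific binding was defined with 300 nM 2-MeSADP, followed by filtration.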

in vivo = conditions: Sprague-Dawley, rat, po, 5 mg/kg
[6] = Apparent permeability across human Caco-2 cells; type: ADME, cell-based
[7] = Solubility of the compound; type: physicochemical
[8] = Chemical stability of the compound; type: physicochemical
[9] = Antiplatelet aggregation activity against adenosine diphosphate-induced human platelet rich plasma assessed as inhibition of platelet aggregation by chronolog PRP aggregometry assay; conditions: read-out: IC50(app)
Rattus norvegicus [10] = species: Rattus norvegicus; experiment: Antithrombotic activity in rat venous thrombus model assessed as inhibition of injury-induced thrombosis; type: functional, organism-based
Outline: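 Rats given test compound orally; thrombosis induced by vascular injury with ferric chloride; thrombus formation was scored as the read-out.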

Rattus norvegicus [11] = species: Rattus norvegicus; experiment: Toxicity in rat assessed as adverse effects; type: organism-based; conditions: in vivo
Canis familiaris = species: Canis familiaris; experiment: Toxicity in dog assessed as adverse effects; type: organism-based, Canis lupus familiaris; conditions: in vivo

CCCCCOC(=O)N1CCN(C(=O)[C@H](CCC(=O)O)NC(=O)c2cc(OCCOC)cc(-c3ccccc3)n2)CC1
IC50 ([1]; Homo sapiens, Platelet, Plasma): 4.3 µM
Ratio IC50 (Platelet): 3.2
clearance [2]: 46 mL/min/kg
Vd [3]: 2.3 L/kg
half-life [4]: 36 min
F (Rattus norvegicus [5]): 183%

CCOC(=O)N1CCN(C(=O)[C@H](CCC(=O)O)NC(=O)c2cc(OCCOC)cc(-c3ccccc3)n2)CC1
Ki (P2Y purinoceptor 12): 0.14 µM
IC50 ([1]; Homo sapiens, Platelet, Plasma): 6 µM
Ratio IC50 (Platelet): 8
clearance [2]: 94 mL/min/kg
Vd [3]: 13.6 L/kg
half-life [4]: 12 min
bioavailability (in vivo): 33%

CCCCOC(=O)N1CCN(C(=O)[C@H](CCC(=O)O)NC(=O)c2cc(OCCOC)cc(-c3ccccc3)n2)CC1
IC50 ([1]; Homo sapiens, Platelet, Plasma): 4.5 µM
Ratio IC50 (Platelet): 2.9
Papp [6]: 1.1 ×10⁻⁶ cm/s

CCCCOc1cc(C(=O)N[C@@H](CCC(=O)O)C(=O)N2CCN(C(=O)OCC)CC2)nc(-c2ccccc2)c1
Ki (P2Y purinoceptor 12): 0.06 µM
IC50 ([1]; Homo sapiens, Platelet, Plasma): 34 µM
Ratio IC50 (Platelet): 32
clearance [2]: 109 mL/min/kg
Vd [3]: 3.9 L/kg
half-life [4]: 24 min
bioavailability (in vivo): 72%

CCCCCOC(=O)N1CCN(C(=O)[C@H](CCC(=O)O)NC(=O)c2cc(NCCO)cc(-c3ccccc3)n2)CC1
Ki (P2Y purinoceptor 12): 0.0057 µM
IC50 ([1]; Homo sapiens, Platelet, Plasma): 3.8 µM
Ratio IC50 (Platelet): 3.2
clearance [2]: 103 mL/min/kg
Vd [3]: 3.9 L/kg
half-life [4]: 24 min
bioavailability (in vivo): 8%

CCCCCOC(=O)N1CCN(C(=O)[C@H](CCC(=O)O)NC(=O)c2cc(O)cc(-c3ccccc3)n2)CC1
Ki (P2Y purinoceptor 12): 0.011 µM
IC50 ([1]; Homo sapiens, Platelet, Plasma): 10 µM
Ratio IC50 (Platelet): 7.2
clearance [2]: 675 mL/min/kg
Vd [3]: 29 L/kg
half-life [4]: 30 min
bioavailability (in vivo): 66%

CCCCCOC(=O)N1CCN(C(=O)[C@H](CCC(=O)O)NC(=O)c2cc(N3CCC(COC)CC3)cc(-c3ccccc3)n2)CC1
IC50 ([1]; platelet): 3.9 µM
solubility [7]: Soluble
Stability [8]: Stable
IC50 [9]: 1.8 µM
inhibition (Rattus norvegicus [10]): Dose-dependent effect
Activity (Rattus norvegicus [11]): Non-toxic
Activity (Canis familiaris): Non-toxic

CCCCCCOC(=O)N1CCN(C(=O)[C@H](CCC(=O)O)NC(=O)c2cc(OC3CCNCC3)cc(-c3ccccc3)n2)CC1
Ki (P2Y purinoceptor 12): 0.0094 µM
IC50 ([1]; Homo sapiens, Platelet, Plasma): 2.4 µM
Ratio IC50 (Platelet): 1.8
clearance [2]: 150 mL/min/kg
Vd [3]: 6.9 L/kg
half-life [4]: 30 min
bioavailability (in vivo): 1%
